Test results: ChEMBL document CHEMBL4118021, “Studies of TAK1-centered polypharmacology with novel covalent TAK1 inhibitors” (Bioorg Med Chem, 2017)
The source made the active and inactive calls.

Assays:
Type in all cases: cell-based
[1] = biological target: Acyl-coenzyme A thioesterase 13 (Homo sapiens) (UniProt Q9NPJ3); test: Binding affinity to ACOT13 in human NCI-H23 cells at 1 uM by mass spectrometry based pull down assay
Procedure, shortened: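 NCI-H23 or NCI-H358 cells were grown and lysed. Lysates were incubated overnight at 4 °C with 1 μM biotinylated covalent probe or DMSO, then pulled down on streptavidin beads. Proteins were run on polyacrylamide gels and stained with Coomassie. Bands were excised, digested and identified by mass spectrometry.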

[2] = biological target: Sarcoplasmic/endoplasmic reticulum calcium ATPase 2 (Homo sapiens) (UniProt P16615); test: Binding affinity to ATP2A2 in human NCI-H23 cells at 1 uM by mass spectrometry based pull down assay
[3] = system: NCI-H23; test: Binding affinity to PSMA7 in human NCI-H23 cells at 1 uM by mass spectrometry based pull down assay
[4] = biological target: 80S Ribosome (Homo sapiens) (UniProt P08865+P42677+P62753+P15880+P23396+P61247+P62701+P22090+P46782+P62081+P62241+P46781+P46783+P62280+P25398+P62277+P62263+P62841+P62244+P62249+P08708+P62269+P39019+P60866+P63220+P62266+P62847+P62851+P62854+P62979+P62857+P62273+P62861+P39023+P36578+P46777+Q02878+P18124+P62424+P62917+P32969+P27635+P62906+P62913+P30050+P26373+P40429+P50914+P61313+P18621+Q07020+Q02543+P84098+P46778+P35268+P62829+P62750+P83731+P61254+P61353+P46776+P46779+P47914+P62888+P62899+P62910+P49207+P42766+P18077+Q9Y3U8+P83881+P61927+P61513+P63173+P62891+P62945+P05388+P05386); test: Binding affinity to RPS17 in human NCI-H23 cells at 1 uM by mass spectrometry based pull down assay

Measured: Activity

Sarcoplasmic/endoplasmic reticulum calcium ATPase 2 (Homo sapiens), sequence (P16615 whole entry): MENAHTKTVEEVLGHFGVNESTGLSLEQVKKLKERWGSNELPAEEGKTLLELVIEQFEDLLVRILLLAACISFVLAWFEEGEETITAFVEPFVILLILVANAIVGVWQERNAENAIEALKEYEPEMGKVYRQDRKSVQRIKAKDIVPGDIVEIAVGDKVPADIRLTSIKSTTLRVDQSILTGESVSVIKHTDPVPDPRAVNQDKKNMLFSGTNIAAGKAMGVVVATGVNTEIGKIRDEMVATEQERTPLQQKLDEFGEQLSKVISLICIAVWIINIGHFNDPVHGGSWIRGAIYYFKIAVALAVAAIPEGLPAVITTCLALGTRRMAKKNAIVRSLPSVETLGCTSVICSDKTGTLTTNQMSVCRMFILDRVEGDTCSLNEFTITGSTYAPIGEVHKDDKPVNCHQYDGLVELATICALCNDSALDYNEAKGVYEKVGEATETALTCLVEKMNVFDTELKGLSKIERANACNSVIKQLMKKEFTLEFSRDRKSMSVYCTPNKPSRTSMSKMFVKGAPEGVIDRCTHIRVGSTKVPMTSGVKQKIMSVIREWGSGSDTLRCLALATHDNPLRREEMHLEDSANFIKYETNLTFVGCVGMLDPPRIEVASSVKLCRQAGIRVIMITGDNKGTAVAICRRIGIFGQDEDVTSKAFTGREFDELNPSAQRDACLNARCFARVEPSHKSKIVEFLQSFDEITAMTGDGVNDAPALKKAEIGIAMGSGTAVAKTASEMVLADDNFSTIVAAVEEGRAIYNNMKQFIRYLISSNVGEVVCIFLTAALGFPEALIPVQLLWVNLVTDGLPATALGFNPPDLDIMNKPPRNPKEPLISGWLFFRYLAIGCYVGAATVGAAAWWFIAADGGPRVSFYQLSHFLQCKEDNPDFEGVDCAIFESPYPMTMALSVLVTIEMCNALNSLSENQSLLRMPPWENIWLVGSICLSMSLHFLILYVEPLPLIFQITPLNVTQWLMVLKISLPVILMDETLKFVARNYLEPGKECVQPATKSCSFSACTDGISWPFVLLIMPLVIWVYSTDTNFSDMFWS
Acyl-coenzyme A thioesterase 13 (Homo sapiens), sequence (Q9NPJ3 whole entry): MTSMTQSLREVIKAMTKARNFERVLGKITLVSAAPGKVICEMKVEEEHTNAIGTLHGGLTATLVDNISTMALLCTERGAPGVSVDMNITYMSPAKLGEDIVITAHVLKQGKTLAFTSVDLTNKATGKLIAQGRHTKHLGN

C=CC(=O)Nc1ccccc1Nc1nc(Nc2ccc(N3CCN(CCOCCOCCOCCNC(=O)CCCC[C@@H]4SC[C@@H]5NC(=O)N[C@@H]54)CC3)cc2)ncc1Cl
active: [1] | [2] | [3] | [4]
